# UCH37 inh: inhibitors of human deubiquitinating enzyme UCH37. Q9Y5K5. purified proteasome/UCH37, Ub-AMC cleavage fluorescence. inhibition, % (concentration not given with the values). 330,000 tested, 0.33% active. AID 588478;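 active = mean inhibition over replicate wells above about 20%, limit read from the data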;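 note: 0% = compound-free wells with enzyme and 100% = wells lacking proteasome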
#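 Material: Human UCH37 enzyme supplied as purified proteasome complex | Schedule: 30 min compound-proteasome preincubation then 25 min substrate reaction, room temperature | Detection: AMC fluorescence from Ub-AMC cleavage, excitation 355 nm, emission 460 nm | Benchmarks: Wells without proteasome as full block, compound-free enzyme plus substrate as uninhibited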
# B2AR ag: activates human beta-2 adrenergic receptor causing internalization. response, % (test concentration not listed). P07550. AID 504454. 340,000 tested, 0.43% active. Am2.2-beta2AR cells, FAP receptor internalization, flow cytometry;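 active = response above a set limit, near 3 SD of response in nonfluorescent compounds, cut at about 42% in these data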
# PfGluPho inh: PfG6PD (Plasmodium falciparum) enzyme inhibition; 350,000 tested, 0.78% active; inhibition, % at 20 µM; PfGluPho enzyme, NADPH resazurin-diaphorase fluorescence;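 active = inhibition reaching at least a set limit at 20 µM in the primary screen, cut at about 59% in these data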;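 note: 0% = DMSO wells with substrate and 100% = DMSO wells lacking glucose-6-phosphate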
# aDG glyco up: alpha-DG glycosylation activation; Pro5-aDG cells, alpha-DG glycosylation AlphaScreen (IIH6); 0% Pro5, 100% B10-LARGE cell signal; activation, % at 10 µM; 360,000 tested, 0.22% active;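 active = activation of at least 8% versus controls, or a plate z-score of at least 8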;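 note: Pro5 are CHO cells carrying HIG-tagged alpha-DG that lacks glycosylation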
# Cardio protect: protects H9c2 cardiomyocytes from peroxide injury; protection from H2O2 cell death, % at 20 µM; AID 588492; H2O2 injury protection, ATPLite, 2 h; 360,000 tested, 0.63% active;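 active = compounds giving at least 50% protection of heart cells from peroxide-induced death in the single-dose screen, raw or plate-pattern-corrected value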;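 note: 0% = DMSO wells with peroxide and 100% = DMSO wells without peroxide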
# HKDC1 inhibitor: blocks human hexokinase HKDC1 activity | recombinant HKDC1, G6PDH/diaphorase resazurin coupled fluorescence | inhibition, % at 20 µM | AID 493160 | 340,000 tested, 0.16% active | Q2TB90;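 active = inhibition above about 35% when tested at 20 µM, limit read from the data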;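 note: plate controls were DMSO wells with enzyme for no effect and DMSO wells lacking enzyme for full effect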
# Target sequence (Q2TB90 whole entry, looked up): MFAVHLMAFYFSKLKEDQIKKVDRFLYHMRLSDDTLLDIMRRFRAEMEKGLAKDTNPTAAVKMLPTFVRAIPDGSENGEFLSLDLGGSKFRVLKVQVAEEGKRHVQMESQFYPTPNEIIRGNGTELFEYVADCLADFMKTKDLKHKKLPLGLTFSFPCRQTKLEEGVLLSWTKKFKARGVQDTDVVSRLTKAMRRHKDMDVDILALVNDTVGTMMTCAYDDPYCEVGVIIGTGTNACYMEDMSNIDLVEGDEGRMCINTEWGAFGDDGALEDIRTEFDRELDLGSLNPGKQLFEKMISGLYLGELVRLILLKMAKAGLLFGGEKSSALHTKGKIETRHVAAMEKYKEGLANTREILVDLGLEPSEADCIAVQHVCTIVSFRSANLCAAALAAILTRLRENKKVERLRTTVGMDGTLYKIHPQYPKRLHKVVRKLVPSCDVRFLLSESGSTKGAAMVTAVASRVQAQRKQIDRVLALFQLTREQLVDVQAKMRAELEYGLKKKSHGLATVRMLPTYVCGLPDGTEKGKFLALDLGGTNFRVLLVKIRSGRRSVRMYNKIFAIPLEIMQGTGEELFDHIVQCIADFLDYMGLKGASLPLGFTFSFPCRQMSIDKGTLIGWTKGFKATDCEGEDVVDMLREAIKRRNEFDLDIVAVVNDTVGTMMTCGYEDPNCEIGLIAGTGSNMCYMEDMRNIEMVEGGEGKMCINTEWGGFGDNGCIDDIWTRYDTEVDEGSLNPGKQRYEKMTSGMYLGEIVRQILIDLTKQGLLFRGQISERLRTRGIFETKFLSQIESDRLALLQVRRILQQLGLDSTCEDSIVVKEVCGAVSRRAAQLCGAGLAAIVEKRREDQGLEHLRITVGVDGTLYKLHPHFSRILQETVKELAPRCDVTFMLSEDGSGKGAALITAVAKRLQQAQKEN
#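 Assay system: recombinant HKDC1 hexokinase; detection: coupled resazurin fluorescence, excitation 525 nm, emission 613 nm; benchmarks: DMSO-plus-enzyme-mix negative control, buffer-substituted positive control; compound dosing: single 20 µM dose; schedule: 90 min at room temperature in dark; also added: glucose plus 1 mM ATP as hexokinase substrates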
# PfGluPho conf: PfG6PD inhibition, single-dose confirmed | shares compounds with PfGluPho inh | recombinant PfGluPho, NADPH-diaphorase-resazurin fluorescence | inhibition, % at 20 µM | 2,400 tested, 34% active | AID 504753;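 active = inhibition of at least 50% at 20 µM in any single replicate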;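 note: 0% = DMSO with substrate and 100% = DMSO lacking glucose-6-phosphate substrate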
# Diaph ctr 10uM: inhibits diaphorase or oxidizes, flagging false PfG6PD hits. 820 tested, 39% active. diaphorase-coupled resazurin reduction, fluorescence, NADPH 10 uM. shares compounds with PfGluPho inh. inhibition, % at 20 µM;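 active = average inhibition reaching 50% or more with the compound at 20 µM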;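 note: resorufin red fluorescence formed as diaphorase reduces resazurin using NADPH; 0% = DMSO with enzyme and 100% = DMSO without enzyme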
# Diaphorase 30uM: counter-screen for P. falciparum G6PD inhibitors: diaphorase inhibitors, oxidizers; shares compounds with PfGluPho inh; Diaphorase/resazurin coupled assay, resorufin fluorescence, 30 uM NADPH; inhibition, % at 20 µM; 820 tested, 29% active; AID 504863;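 active = inhibition averaging 50% or more, tested at 20 µM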;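 note: 0% = DMSO with enzyme and 100% = DMSO wells lacking diaphorase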
# * = called active by the depositor; i = inactive; · = not tested or not shown. A selection: hits, their analogues and other compounds. The true share with any hit is near 2.1%.
SMILES,UCH37 inh,B2AR ag,PfGluPho inh,aDG glyco up,Cardio protect,HKDC1 inhibitor,PfGluPho conf,others
O=C1C=CC(=O)N1CCCCCCCCCCN1C(=O)C=CC1=O,-1,16,84*,0,-10,3,55*,Diaph ctr 10uM=-20;Diaphorase 30uM=-25
CCOc1ccccc1C(=O)NN=Cc1coc2ccc(C)cc2c1=O,-51,·,·,·,·,·,·,
Cc1cccc(NC(=O)C2CC(=O)N/C(=N/N=Cc3ccco3)S2)c1 (stereo not drawn),0,·,·,·,·,·,·,
O=C(N/N=C/c1cccc(Oc2ccccc2)c1)c1ccccc1Br,·,-6,89*,0,-13,19,32,
Cc1ccc(C)c(C(=O)NCCN(C)C)c1,2,4,1,0,0,5,·,
O=C(Nc1nccc(-c2cccs2)n1)c1ccccc1Cl,·,-2,142*,0,7,6,110*,Diaph ctr 10uM=102*;Diaphorase 30uM=81*
O=C(CC(=O)Nc1cccc(Cl)c1)N/N=C\c1ccccc1,·,-4,84*,0,-9,3,41,
O=C(COC(=O)c1ccccc1C(=O)c1ccc(Cl)cc1)NCc1ccccc1,3,-3,81*,0,13,-6,45,
COC(=O)C1=C(C(=O)OC)SC2(S1)C(C(=O)OC)=C(C(=O)OC)SC1=C2c2cc(C)ccc2NC1(C)C,11,17,72*,1,-16,-19,26,
O=C(CCc1ccc(S(=O)(=O)N2CCOCC2)cc1)N/N=C/c1ccc(F)cc1F,·,0,0,0,-1,2,·,
Cc1ccc(/C=N/NC(=O)CCCOc2ccc(Cl)cc2Cl)cc1,·,-9,67*,0,0,10,35,
Cc1ccc(NN=C(C#N)C(N)=S)cc1C,7,·,·,·,·,·,·,
O=[N+]([O-])c1ccc(Sc2cccc3cccnc23)c([N+](=O)[O-])c1,8,18,148*,0,-8,-30,99*,Diaph ctr 10uM=71*;Diaphorase 30uM=61*
COc1ccc(C(=O)Nc2cc(Cl)ccc2C(=O)O)cc1,1,6,105*,0,-6,6,51*,Diaph ctr 10uM=45;Diaphorase 30uM=47
Cc1cccc(C)c1OCC(=O)NN=Cc1ccc2c(c1)OCO2,0,·,·,·,·,·,·,
O=[N+]([O-])c1c(Nc2ccccc2O)ccc2nonc12,7,-12,49,0,16,-8,·,
COc1ccc(CNC(=O)c2sc(=S)n(-c3ccccc3)c2N)cc1,3,7,61*,0,1,-6,41,
O=S1(=O)c2ccc(Br)cc2N2CCC[C@@H]2CN1Cc1ccc(Cl)cc1,·,-1,63*,0,-16,-1,7,
CON=C/C=C1/N(C)c2ccccc2C1(C)C,10,·,·,·,·,·,·,
Cc1occc1C(=O)NN=C/C=C\c1ccccc1[N+](=O)[O-],5,·,·,·,·,·,·,
Fc1ccc(-c2nc3ccc(Cl)cn3c2Cc2ccccc2)cc1,·,·,81*,0,-10,·,-5,
O=c1cnnc(NN=Cc2ccc3c(c2)OCO3)[nH]1,5,·,·,·,·,·,·,
CC(=NOC(=O)c1ccccc1)c1oc(C)nc1C,3,·,·,·,·,·,·,
COc1cccc(NC(=O)C2CC2(c2cccc(OC)c2)c2cccc(OC)c2)c1 (stereo not drawn),-1,0,111*,0,3,1,43,
O=S(=O)(c1ccccc1)N1CCN=C1SCc1ccccc1Cl,0,-3,78*,1,-15,3,21,
SMILES,UCH37 inh,B2AR ag,PfGluPho inh,aDG glyco up,Cardio protect,HKDC1 inhibitor,PfGluPho conf,others
O=C(Nc1ccccc1C(=O)Nc1nnc(C(F)(F)F)s1)c1ccccc1,·,23,74*,0,-13,6,31,
O=[N+]([O-])c1ccccc1C1Nc2cccc3cccc(c23)N1,2,17,67*,1,-9,30,8,
O=C(O)c1ccc2cccc(O)c2n1,·,-2,66*,0,-2,13,32,
O=[N+]([O-])c1ccc(N/N=C/c2cccc(O)c2O)c(S(=O)(=O)N2CCOCC2)c1,·,11,-12,0,12,3,·,
CCOC(=O)Cc1cc(=O)n2[nH]c(C(C)(C)C)cc2n1,-2,1,78*,0,-6,-1,76*,Diaph ctr 10uM=64*;Diaphorase 30uM=46
CC(=NNC(=O)c1ccccc1Br)c1ccc(N2CCOCC2)cc1,5,·,·,·,·,·,·,
CC(CC(=O)Nc1ccc(OCc2ccccc2)cc1)=NNC(=O)C(=O)Nc1ccccc1C,1,·,·,·,·,·,·,
O=C(c1cccc(S(=O)(=O)N2CCc3ccccc3C2)c1)N1CCN(c2ccc(O)cc2)CC1,0,1,66*,0,-5,11,26,
Cc1ccccc1-c1ccc(C(=O)Nc2cccc(F)c2)o1,1,-8,69*,0,-22,2,-3,
COC(=O)CCC(=O)OC1(C)C(=O)C2=CN(CCc3ccccn3)C(c3ccc(OC)cc3)=CC2=C(Br)C1=O (stereo not drawn),·,4,99*,0,7,33,41,
COc1ccc2nc(-c3ccccc3)cc(C(=O)N3CCC3)c2c1,i,6,12,0,5,-4,·,
Cc1onc(-c2ccccc2)c1C(=O)N/N=C/c1cccs1,·,-2,62*,0,-2,0,44,
CC(=O)C(Sc1ncnc2c1nnn2-c1ccc(F)cc1)C(=O)N(C)C (stereo not drawn),6,·,62*,·,·,-6,19,
CN1CCSc2ccc(C(=O)NCc3ccccc3F)cc21,-104,-3,63*,0,-2,-5,14,
Cc1ccc(C=NNC(=O)c2c(-c3ccccc3)noc2C)o1,7,·,·,·,·,·,·,
COc1ccc(C(=O)Nc2cc(Cl)ccc2OC(=O)c2ccc(OC)cc2)cc1,1,0,34,0,-12,-2,·,
COc1ccc(C(C[N+](=O)[O-])c2c(-c3ccccc3)cc3ccccn23)cc1OC (stereo not drawn),-10,14,22,2,4,-4,·,
Cc1ccc(C2CC(=O)N3CN(Cc4ccco4)CSC3=C2C#N)cc1 (stereo not drawn),4,-1,59,0,2,3,·,
CC(NC(=O)c1ccccc1)C(=O)NN=Cc1cccc([N+](=O)[O-])c1 (stereo not drawn),1,·,·,·,·,·,·,
COCCCn1c(O)c(/C=C2/N=C(C#N)C(=Nc3ccc(C)cc3)O2)sc1=S,12,·,·,·,·,·,·,

# Source: PubChem (several laboratories)
